Measured values published in ChEMBL document CHEMBL1126175, “Synthesis and antibacterial activity of new tetracyclic quinolone antibacterials” (J Med Chem, 1992).
Values after ≈ are worked out from the molar mass of the structure shown.

Tests used:
Escherichia coli [1] = experiment: In vitro antibacterial activity was measured against nalidixic acid resistant strain 6 from Escherichia coli KC-14; format: functional
Outline: (§1)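 MIC by serial 2-fold agar dilution on Mueller–Hinton agar, inoculum about 10^6 CFU/mL. Plates were incubated 37 °C for 18 h. MIC was the lowest concentration preventing visible growth.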

Staphylococcus aureus [2] = experiment: In vitro antibacterial activity against staphylococcus aureus FDA 209P JC-1,Sa(F)(gram-positive); format: functional
Outline: (§2)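 MIC by serial 2-fold agar dilution on Mueller–Hinton agar; inoculum about 10^6 CFU/mL; MIC taken as lowest concentration preventing visible growth after 18 h at 37 °C.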

Escherichia coli [3] = experiment: In vitro antibacterial activity was measured against nalidixic acid resistant strain 1 from Escherichia coli KC-14; format: functional; outline: as §1
Pseudomonas aeruginosa [4] = experiment: In vitro antibacterial activity against Pseudomonas aeruginosa IFO 3445,Pa(I),(gram-negative); format: functional; outline: as §2
Pseudomonas aeruginosa [5] = experiment: In vitro antibacterial activity against Pseudomonas aeruginosa E-2,Pa(E),(gram-negative); format: functional; outline: as §2
Escherichia coli [6] = experiment: In vitro antibacterial activity was measured against nalidixic acid resistant strain 5 from Escherichia coli KC-14; format: functional; outline: as §1
Escherichia coli [7] = experiment: In vitro antibacterial activity was measured against nalidixic acid resistant strain 4 from Escherichia coli KC-14; format: functional; outline: as §1
Escherichia coli [8] = experiment: In vitro antibacterial activity was measured against nalidixic acid resistant strain 7 from Escherichia coli KC-14; format: functional; outline: as §1
[9] = tested on: Staphylococcus epidermidis; experiment: In vitro antibacterial activity against staphylococcus epidermidis IAM 1296, (gram-positive); format: functional; outline: as §2
Staphylococcus aureus [10] = experiment: In vitro antibacterial activity against staphylococcus aureus IID 803,(gram-positive); format: functional; outline: as §2
Enterococcus faecalis [11] = experiment: In vitro antibacterial activity against Enterococcus faecalis IID 682,[…],(gram-positive); format: functional; outline: as §2
Escherichia coli [12] = experiment: In vitro antibacterial activity was measured against nalidixic acid resistant strain 3 from Escherichia coli KC-14; format: functional; outline: as §1
Escherichia coli [13] = experiment: In vitro antibacterial activity was measured against nalidixic acid resistant strain 2 from Escherichia coli KC-14; format: functional; outline: as §1
Klebsiella pneumoniae = experiment: In vitro antibacterial activity against klebsiella pneumoniae B54,Kp,(gram-negative); format: functional
Escherichia coli [14] = experiment: In vitro antibacterial activity against Escherichia coli NIHJ JC-2,(gram-negative)
Escherichia coli [15] = experiment: In vitro antibacterial activity against Escherichia coli KC-14, Ec(K), (gram-negative); format: functional; outline: as §2
Enterococcus faecalis [16] = experiment: In vitro antibacterial activity against Enterococcus faecalis IID 682,Ef.([…]); format: functional; outline: as §2

Row | MIC (Staphylococcus aureus [2]) | MIC (Pseudomonas aeruginosa [4]) | MIC (Pseudomonas aeruginosa [5]) | MIC [9] | MIC (Staphylococcus aureus [10]) | MIC (Enterococcus faecalis [11]) | MIC (Klebsiella pneumoniae) | MIC (Escherichia coli [14]) | MIC (Escherichia coli [15]) | MIC (Enterococcus faecalis [16]) | Structure (SMILES) | MIC (Escherichia coli [1]) | MIC (Escherichia coli [3]) | MIC (Escherichia coli [6]) | MIC (Escherichia coli [7]) | MIC (Escherichia coli [8]) | MIC (Escherichia coli [12]) | MIC (Escherichia coli [13])
1 | 0.025 µg/mL (≈ 0.0664 µM) | 0.39 µg/mL (≈ 1.04 µM) | 0.39 µg/mL (≈ 1.04 µM) | 0.2 µg/mL (≈ 0.531 µM) | 0.025 µg/mL (≈ 0.0664 µM) | 0.2 µg/mL (≈ 0.531 µM) | 0.05 µg/mL (≈ 0.133 µM) | 0.05 µg/mL (≈ 0.133 µM) | 0.05 µg/mL (≈ 0.133 µM) |  | O=C(O)c1c(=O)c2cc(F)c(N3CCC(O)C3)c3c2n2c(csc12)CO3 (stereo unspecified) | 0.39 µg/mL (≈ 1.04 µM) | > 3.13 µg/mL | 0.78 µg/mL (≈ 2.07 µM) | 0.78 µg/mL (≈ 2.07 µM) | 0.2 µg/mL (≈ 0.531 µM) | 0.78 µg/mL (≈ 2.07 µM) | > 3.13 µg/mL
2 | 0.2 µg/mL (≈ 0.598 µM) | 1.56 µg/mL (≈ 4.67 µM) | 6.25 µg/mL (≈ 18.7 µM) | 0.1 µg/mL (≈ 0.299 µM) | 0.1 µg/mL (≈ 0.299 µM) | 0.78 µg/mL (≈ 2.33 µM) | 0.2 µg/mL (≈ 0.598 µM) | 0.39 µg/mL (≈ 1.17 µM) | 0.39 µg/mL (≈ 1.17 µM) |  | CN(C)c1c(F)cc2c(=O)c(C(=O)O)c3scc4n3c2c1OC4 |  |  |  |  |  |  | 
3 | 0.2 µg/mL (≈ 0.593 µM) | 1.56 µg/mL (≈ 4.62 µM) | 3.13 µg/mL (≈ 9.28 µM) | 0.2 µg/mL (≈ 0.593 µM) | 0.1 µg/mL (≈ 0.296 µM) | 3.13 µg/mL (≈ 9.28 µM) | 0.39 µg/mL (≈ 1.16 µM) | 0.39 µg/mL (≈ 1.16 µM) | 0.2 µg/mL (≈ 0.593 µM) |  | CSc1c(F)cc2c(=O)c(C(=O)O)c3scc4n3c2c1OC4 |  |  |  |  |  |  | 
4 | 0.2 µg/mL (≈ 0.514 µM) | 1.56 µg/mL (≈ 4.01 µM) | 0.78 µg/mL (≈ 2 µM) | 0.78 µg/mL (≈ 2 µM) | 0.2 µg/mL (≈ 0.514 µM) | 0.78 µg/mL (≈ 2 µM) | 0.1 µg/mL (≈ 0.257 µM) | 0.2 µg/mL (≈ 0.514 µM) | 0.1 µg/mL (≈ 0.257 µM) |  | CC1CN(c2c(F)cc3c(=O)c(C(=O)O)c4scc5n4c3c2OC5)CCN1 (stereo unspecified) |  |  |  |  |  |  | 
5 | 0.05 µg/mL (≈ 0.127 µM) | 6.25 µg/mL (≈ 15.9 µM) | 3.13 µg/mL (≈ 7.98 µM) | 0.1 µg/mL (≈ 0.255 µM) | 0.05 µg/mL (≈ 0.127 µM) | 3.13 µg/mL (≈ 7.98 µM) | 0.39 µg/mL (≈ 0.994 µM) | 0.39 µg/mL (≈ 0.994 µM) | 0.39 µg/mL (≈ 0.994 µM) |  | O=C(O)c1c(=O)c2cc(F)c(N3CCSCC3)c3c2n2c(csc12)CO3 |  |  |  |  |  |  | 
6 | 0.2 µg/mL (≈ 0.623 µM) | 3.13 µg/mL (≈ 9.74 µM) | 6.25 µg/mL (≈ 19.5 µM) | 0.39 µg/mL (≈ 1.21 µM) | 0.2 µg/mL (≈ 0.623 µM) | 6.25 µg/mL (≈ 19.5 µM) | 0.2 µg/mL (≈ 0.623 µM) |  | 0.78 µg/mL (≈ 2.43 µM) | 6.25 µg/mL (≈ 19.5 µM) | COc1c(F)cc2c(=O)c(C(=O)O)c3scc4n3c2c1OC4 |  |  |  |  |  |  | 
7 | 0.2 µg/mL | 3.13 µg/mL | 3.13 µg/mL | 0.39 µg/mL | 0.2 µg/mL | 0.78 µg/mL | 0.39 µg/mL | 0.2 µg/mL | 0.1 µg/mL |  | C[C@@H]1CN(c2c(F)cc3c(=O)c(C(=O)O)c4scc5n4c3c2OC5)C[C@H](C)N1.Cl |  |  |  |  |  |  | 
8 | 0.05 µg/mL (≈ 0.133 µM) | 1.56 µg/mL (≈ 4.14 µM) | 0.39 µg/mL (≈ 1.04 µM) | 0.1 µg/mL (≈ 0.266 µM) | 0.05 µg/mL (≈ 0.133 µM) | 0.39 µg/mL (≈ 1.04 µM) | 0.2 µg/mL (≈ 0.531 µM) | 0.39 µg/mL (≈ 1.04 µM) | 0.39 µg/mL (≈ 1.04 µM) |  | O=C(O)c1c(=O)c2cc(F)c(N3CCOCC3)c3c2n2c(csc12)CO3 |  |  |  |  |  |  | 
9 |  |  |  |  |  |  |  |  |  |  | CCn1cc(C(=O)O)c(=O)c2ccc(C)nc21 [NALIDIXIC ACID] | 100 µg/mL (≈ 431 µM) | > 1600 µg/mL | 100 µg/mL (≈ 431 µM) | 100 µg/mL (≈ 431 µM) | 100 µg/mL (≈ 431 µM) | 200 µg/mL (≈ 861 µM) | > 1600 µg/mL

Row | Structure (SMILES) | MIC (Staphylococcus aureus [2]) | MIC (Pseudomonas aeruginosa [4]) | MIC (Pseudomonas aeruginosa [5]) | MIC [9] | MIC (Staphylococcus aureus [10]) | MIC (Enterococcus faecalis [11]) | MIC (Klebsiella pneumoniae) | MIC (Escherichia coli [14]) | MIC (Escherichia coli [15]) | MIC (Enterococcus faecalis [16]) | MIC (Escherichia coli [1]) | MIC (Escherichia coli [3]) | MIC (Escherichia coli [6]) | MIC (Escherichia coli [7]) | MIC (Escherichia coli [8]) | MIC (Escherichia coli [12]) | MIC (Escherichia coli [13])
10 | Cl.O=C(O)c1cn(C2CC2)c2cc(N3CCNCC3)c(F)cc2c1=O [CIPROFLOXACIN HYDROCHLORIDE] | 0.2 µg/mL | 0.78 µg/mL | 0.78 µg/mL | 1.56 µg/mL | 0.78 µg/mL | 0.78 µg/mL |  | 0.05 µg/mL |  |  |  |  |  |  |  |  | 
11 | CCn1cc(C(=O)O)c(=O)c2cc(F)c(N3CCNCC3)cc21 [NORFLOXACIN] | 0.39 µg/mL (≈ 1.22 µM) | 1.56 µg/mL (≈ 4.89 µM) | 1.56 µg/mL (≈ 4.89 µM) | 3.13 µg/mL (≈ 9.8 µM) | 1.56 µg/mL (≈ 4.89 µM) | 1.56 µg/mL (≈ 4.89 µM) | 0.1 µg/mL (≈ 0.313 µM) | 0.2 µg/mL (≈ 0.626 µM) | 0.2 µg/mL (≈ 0.626 µM) |  |  |  |  |  |  |  | 
12 | O=C(O)c1c(=O)c2cc(F)c(N3CCNCC3)c3c2n2c(csc12)CO3 | 0.39 µg/mL (≈ 1.04 µM) | 0.78 µg/mL (≈ 2.08 µM) | 0.78 µg/mL (≈ 2.08 µM) | 1.56 µg/mL (≈ 4.16 µM) | 0.39 µg/mL (≈ 1.04 µM) | 0.78 µg/mL (≈ 2.08 µM) | 0.05 µg/mL (≈ 0.133 µM) | 0.1 µg/mL (≈ 0.266 µM) | 0.1 µg/mL (≈ 0.266 µM) |  |  |  |  |  |  |  | 
